# Screening data: PubChem BioAssay, several laboratories
# SENP8 block-1: inhibitors of human SENP8 protease. Q96LD8. recombinant SENP8, Nedd8 substrate fluorescence. inhibition, % at 20 µM. 360,000 compounds, 0.64% hits; in the data active = inhibition mostly above about 40%, no sharp cut-off; inactive = mostly below about 27%
# Target sequence (Q96LD8 whole entry, looked up): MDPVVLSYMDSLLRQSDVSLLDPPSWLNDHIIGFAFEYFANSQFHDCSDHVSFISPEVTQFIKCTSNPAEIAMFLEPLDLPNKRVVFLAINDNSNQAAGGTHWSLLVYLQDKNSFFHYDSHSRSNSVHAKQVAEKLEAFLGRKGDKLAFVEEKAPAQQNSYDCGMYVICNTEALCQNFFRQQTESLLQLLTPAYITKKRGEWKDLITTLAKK
# SENP6 inh: blocks the human protease SENP6; AID 2599; 330,000 compounds, 1.8% hits; inhibition, % at 10 µM; Recombinant SENP6 catalytic domain, aminoluciferin luminescence;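 active = inhibition above about 50% at the single tested dose, limit read from the data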;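 also: plate controls were DMSO wells with enzyme for no effect and DMSO wells lacking enzyme for full effect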
# Platelet DG rel: modulates dense granule release in human platelets; human platelet-rich plasma, SFLLRN dense granule ATP release, luminescence; inhibition, %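 (compounds screened at 7.5 µM in platelet-rich plasma)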; 300,000 compounds, 0.22% hits;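 active = mean replicate score, as percent of positive control, at or above 50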
# SENP7 inh: SENP7 protease inhibition; Q9BQF6; recombinant SENP7, Z-RLRGG-aminoluciferin luminescence, 40 min; inhibition, % at 5 µM; 330,000 compounds, 1.5% hits;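 active = inhibition above about 50% at the single test dose, limit read from the data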;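 also: plate controls were DMSO with enzyme for no effect and no enzyme buffer wells for full effect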
# Target sequence (Q9BQF6 706-1050 limits assumed): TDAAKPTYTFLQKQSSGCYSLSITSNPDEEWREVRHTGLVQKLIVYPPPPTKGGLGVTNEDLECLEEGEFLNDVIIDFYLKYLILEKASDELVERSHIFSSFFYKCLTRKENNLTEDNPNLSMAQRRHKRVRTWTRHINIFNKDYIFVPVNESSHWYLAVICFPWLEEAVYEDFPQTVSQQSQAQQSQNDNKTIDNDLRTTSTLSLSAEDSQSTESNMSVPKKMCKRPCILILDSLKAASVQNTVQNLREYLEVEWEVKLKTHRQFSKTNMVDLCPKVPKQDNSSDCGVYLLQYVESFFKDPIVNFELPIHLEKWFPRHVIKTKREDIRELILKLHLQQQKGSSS
# SENP8 block-2: SENP8 protease inhibition; purified SENP8, Z-RLRGG-aminoluciferin cleavage, luminescence; inhibition, % at 10 µM; 330,000 compounds, 1.2% hits; in the data active = inhibition above about 50%
# SENP1 FRET inh: blocks the human SENP1 SUMO protease catalytic domain | AID 624204 | Q9P0U3 | inhibition, % at 10 µM | recombinant SENP1 catalytic domain, CyPet-SUMO1-YPet FRET cleavage | 360,000 compounds, 0.21% hits;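 active = inhibition at least 30% at 10 µM, raw YFP signal under a set limit, fluorescence ratio 0.5 to 1.5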;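 also: 0% = enzyme with DMSO and 100% = no enzyme wells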
#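 Test system: human SENP1 catalytic domain; medium: Tris pH 8 buffer plus EDTA, NaCl, BME, BSA, NP40, catalase; incubation: 50 min reaction at room temperature; technique: FRET, CFP and YFP emission; controls: no-enzyme low control and enzyme-plus-DMSO high control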
# SENP1 inh conf: SENP1 (human) inhibition, single concentration confirmation. shares compounds with SENP1 FRET inh. AID 651678. recombinant SENP1, CyPet-SUMO1-YPet FRET cleavage. inhibition, % at 10 µM. 520 compounds, 34% hits; in the data active = inhibition mostly above about 35%, no sharp cut-off; inactive = mostly below about 32%;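 also: 0% = enzyme with DMSO and 100% = no enzyme control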
# SENP1 kin conf: SENP1 (human) inhibition, kinetic confirmation; shares compounds with SENP1 FRET inh; recombinant SENP1, CyPet-SUMO1-YPet FRET kinetic cleavage; inhibition, % at 10 µM; 520 compounds, 26% hits; AID 651690; in the data active = inhibition mostly above about 32%, no sharp cut-off; inactive = mostly below about 29%;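 also: 0% = DMSO with enzyme and 100% = no enzyme substrate only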
# Active calls of the source: *; i = inactive; nt = not tested or not shown. Only some compounds are listed: those with a hit (about 2.6% of all), similar ones and a draw of the others.
SMILES,SENP8 block-1,SENP6 inh,Platelet DG rel,SENP7 inh,SENP8 block-2,SENP1 FRET inh,SENP1 inh conf,SENP1 kin conf
Cc1ccc(S(=O)(=O)Nc2ccc3ccccc3n2)cc1,-339,-3,-1,1,4,0,nt,nt
CCCNCc1nnc(-c2ccccc2Cl)o1,8,-17,6,-5,-4,-1,nt,nt
Cc1ccc2nc(SCC(=O)Nc3ccccc3N3CCOCC3)c(C#N)cc2c1,19,12,-6,4,6,33*,-11,-12
CCOc1ccc(Nc2nc3ccccc3n2C)cc1,21,-8,4,-2,5,1,nt,nt
CN(C)c1ccc(/C=N/NC(=O)c2cccc(C(=O)N/N=C/c3ccc(N(C)C)cc3)n2)cc1,-8,6,1,7,-1,38*,-1,10
COc1ncc(-c2ccc(N3C(c4ccc([N+](=O)[O-])cc4)=Cc4ccccc4C3CC(C)=O)cc2)cn1 (stereo not given),17,nt,nt,nt,nt,48*,18,11
O=C(Cn1cnc2ccccc2c1=O)NNC(=O)c1ccccc1,30,-15,1,-3,2,1,nt,nt
COc1cc(Nc2nc3c(N)cc(C(F)(F)F)cc3nc2-c2ccccc2)cc(OC)c1OC,14,nt,nt,nt,nt,46*,2,3
O=C(NCc1ccccc1)c1ccc(OC2CSC2)cc1,20,-4,-3,-10,-11,1,nt,nt
Cc1ccccc1C(=O)NCC(=O)N1CCN(C/C=C/c2ccccc2)CC1,10,0,nt,2,-3,-1,nt,nt
N#CCSc1ccccc1NC(=O)CN1C(=O)C(=O)N(Cc2ccccc2)C1=O,3,3,nt,-1,1,38*,14,11
COc1ccc(Nc2nnc(SCc3cc(=O)n4ccsc4n3)s2)cc1,-13,-7,2,9,6,31*,37*,32
CCN(CC)c1nc2cc(C)ccc2cc1/C=C(\C#N)C(N)=O,-105,0,-4,5,7,79*,58*,33
CCOC(=O)c1sc2nc(C)nc(NCc3ccc(F)cc3)c2c1C,-331,-27,9,-1,2,36*,-19,18
O=C(O)c1cccc(NC(=O)c2ccccc2)c1,12,nt,nt,nt,nt,-2,nt,nt
CCc1ccc2nc(SCC(=O)Nc3ccccc3N3CCOCC3)c(C#N)cc2c1,22,17,6,9,-1,48*,21,17
COc1ccccc1-n1cc(C(=O)c2cc(Cl)ccc2O)cc(C#N)c1=O,-11,-5,1,0,0,46*,39*,29
N#Cc1c(C(F)(F)F)cc(-c2ccccc2)nc1SCCN1CCOCC1,-8,-15,-5,3,0,33*,12,9
CC(c1ccco1)N(C(=O)c1cccs1)c1ccccn1 (stereo not given),20,3,-4,-7,-12,30*,-6,6
c1cc2c3c(cccc3c1)C(N1CCCCCC1)=N2,-77,4,6,8,3,-23,nt,nt
Cc1sc(Nc2ccc([N+](=O)[O-])cc2)nc1-c1c(C)n(C)n(-c2ccccc2)c1=O,23,6,3,-3,-2,38*,19,14
O=C(c1ccccc1)[C@@H]1[C@@H]2C(=O)N(c3ccc(F)cc3)C(=O)[C@@H]2C2CCCN21 (stereo not given in full),2,-21,-3,-8,-5,76*,73*,48*
O=C(NNc1nc2c(F)cccc2s1)c1cc(=O)c2ccccc2o1,23,98*,2,74*,94*,33*,66*,57*
N#C/C(=C/C1=C(N2CCOCC2)C(=C/c2cccc([N+](=O)[O-])c2)/CC1)C(=O)Nc1ccccc1F,36,nt,nt,nt,nt,73*,14,15
CCOc1ccc(N2C(=O)CSC2=S)cc1,6,17,-4,9,3,-2,nt,nt
SMILES,SENP8 block-1,SENP6 inh,Platelet DG rel,SENP7 inh,SENP8 block-2,SENP1 FRET inh,SENP1 inh conf,SENP1 kin conf
Cc1ccc(C(=O)Nc2cccc([N+](=O)[O-])c2)cc1S(=O)(=O)Nc1cccc(C(=O)O)c1,4,9,2,9,16,-1,nt,nt
COc1ccc(NC2=Nc3cccc4cccc2c34)cc1,19,25,-14,8,-3,77*,57*,29
Cc1ccc(-n2nnc(-c3cccnc3)n2)cc1,5,30,0,17,22,1,nt,nt
Cc1ccccc1C[n+]1cccc2ccccc21,12,-3,-5,1,-7,34*,6,3
Cc1nc(-c2ccc(F)cc2)c(CC(=O)N2CCN(S(=O)(=O)c3cccc([N+](=O)[O-])c3)CC2)s1,6,0,nt,-6,-4,35*,10,2
N#C/C(=C\c1cc2ccccc2nc1N1CCCCC1)C(N)=O,-193,nt,nt,nt,nt,43*,36*,22
O=C(NCC1CCCCC1)c1ccc(Br)o1,5,2,20,-3,4,3,nt,nt
Cc1ccc(N(C)S(=O)(=O)c2cccc(C(=O)Nc3nc4ccccc4[nH]3)c2)cc1,-53,-9,4,3,-2,2,nt,nt
COC(=O)c1cccc(N(C(=O)CNC(=O)c2ccco2)C(C(=O)NC2CCCC2)c2ccco2)c1 (stereo not given),18,-4,5,-1,-2,1,nt,nt
COC(=O)/C=c1/s/c(=C(/C#N)C(=O)N2CCOCC2)n(-c2ccccc2)c1=O,2,-4,0,-7,-7,2,nt,nt
O=C(CSc1nc2ccccc2[nH]1)Nc1ccccc1F,4,5,15,-2,2,1,nt,nt
NC(=O)N/N=C/c1ccc(N2CCOCC2)s1,-389,5,8,11,1,47*,75*,52*
CCCN(CCC)C(=O)Cn1c(=O)c2sccc2n2c(=S)sc(-c3ccccc3)c12,12,6,1,5,-2,66*,47*,30
O=C1c2ccccc2-c2n[nH]c3cccc1c23,-394,13,nt,0,-9,-42,nt,nt
CCN1C[C@@H]2[C@@H]3C(=O)N(Cc4ccccc4)C(=O)[C@@H]3[C@](CC)(C(=O)OC)N2C1=NCc1ccccc1,-2,nt,nt,nt,nt,1,nt,nt
CCN(CC(=O)NC(C)C)Cc1nc2c(Br)cc(Br)cc2c(=O)[nH]1,1,-18,8,6,-6,-20,nt,nt
O=C(NNC(=O)c1ccc(NC(=O)c2ccccc2)cc1)c1ccc(F)cc1,-16,4,-1,1,5,1,nt,nt
COc1ccc(CN2CCN(Cc3ccco3)CC2)c(OC)c1,12,-23,0,10,-8,1,nt,nt
Cc1cccc(NC(=O)c2cccc(OC(=S)N3CCOCC3)c2)c1,9,37,4,28,22,1,nt,nt
O=c1cc(-c2ccc(O)cc2)oc2ccccc12,4,0,13,1,0,-62,nt,nt
CC(OC(=O)Cc1ccccc1F)C(=O)Nc1ccc(Cl)cn1 (stereo not given),6,-7,nt,0,-9,6,nt,nt
